Test results: PubChem BioAssay AID602221 (Southern Research Specialized Biocontainment Screening …, 2012)
Activity calls are given as the source filed them.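 How the source made its calls: active means inhibition of 30% or more at any tested concentration; inactive means the rest.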

Molecular target: Aspartyl aminopeptidase (Homo sapiens) (UniProt Q9ULA0)
Assay: human M18AAP aspartyl aminopeptidase inhibitors, dose response, counter-screen for PfM18AAP inhibitor project, biochemical, QFRET fluorogenic substrate, set 2 (AID 602221)
Conditions: recombinant hM18AAP, H-Glu-NHMec fluorogenic cleavage
Procedure, shortened: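 Assay system: purified recombinant human M18 aspartyl aminopeptidase (hM18AAP) / Amount: hM18AAP at 5 µg/mL final / Buffer or medium: Tris pH 7.5 with CoCl2 and 2% DMSO / Also added: H-Glu-NHMec substrate, 0.1 mM / Incubation: 90 min reaction, room temperature / Detection: fluorescence, ex 370/em 460 nm / Benchmarks: no-enzyme background wells as reference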

IC50 [µM] | Compound
6.04 | CCc1ccc(NC(=O)Cc2nc(-c3ccc(O)c(O)c3)cs2)cc1
4.78 | Oc1ccc(-c2csc(NC3CCCC3)n2)cc1O
2.25 | Oc1ccc(-c2csc(Nc3ncccn3)n2)cc1O

More lines, now with the values behind:

Compound | IC50 [µM]
Oc1ccc(CCNc2c3ccccc3nc3ccccc23)cc1O | 0.95
CN1CCN(c2nc(-c3ccc(O)c(O)c3)cs2)CC1 | 3.7
Oc1ccc(CCNc2ccnc3ccccc23)cc1O | 7.26
CN1CCN(CCCc2ccc(O)c(O)c2)CC1 | 6.49
CN1CCN(CCc2ccc(O)c(O)c2)CC1 | 29.3

Same assay, conditions: recombinant hM18AAP, H-Glu-NHMec fluorogenic cleavage; at 100 µM (top of the series)

inhibition | Compound
inactive | COc1ccc(CCNC(c2ccccc2)c2ccccc2)cc1OC
inactive | COc1ccc(CCCN2CCN(C)CC2)cc1OC
